Assay results: ChEMBL document CHEMBL3525997, “Debrisoquine metabolism and CYP2D expression in marmoset liver microsomes” (Drug Metab Dispos, 2012)
Each block holds one molecule with its values, some of them ahead of it.

Tests used:
Type in all cases: ADME, Callithrix jacchus
[1] = Drug metabolism in marmoset liver microsomes assessed as 4-hydroxydebrisoquine formation at 500 uM after 180 mins by NMR analysis; settings: 3 h
Procedure, shortened: (§1)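 Large-scale incubation to generate metabolites for structural identification. Pooled marmoset liver microsomal protein 4 mg/ml (batch 1), 6 mM NADPH, 50 mM Tris-HCl pH 7.69, total 35 ml. Reaction started with [14C]debrisoquine to a final concentration of 500 µM and incubated for 180 min.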

[2] = Drug metabolism in marmoset liver microsomes assessed as 6,7-hydroxydebrisoquine formation at 500 uM after 180 mins by NMR analysis; settings: 3 h; procedure, shortened: as §1
[3] = Drug metabolism in marmoset liver microsomes assessed as 6-hydroxydebrisoquine formation at 500 uM after 180 mins by NMR analysis; settings: 3 h; procedure, shortened: as §1
[4] = Drug metabolism in marmoset liver microsomes assessed as 7-hydroxydebrisoquine formation at 500 uM after 180 mins by NMR analysis; settings: 3 h; procedure, shortened: as §1
[5] = Drug metabolism in marmoset liver microsomes assessed as 5-hydroxydebrisoquine formation at 500 uM after 180 mins by NMR analysis; settings: 3 h; procedure, shortened: as §1
[6] = Drug metabolism in marmoset liver microsomes assessed as 8-hydroxydebrisoquine formation at 500 uM after 180 mins by NMR analysis; settings: 3 h; procedure, shortened: as §1
[7] = Drug metabolism in marmoset liver microsomes treated with [14C]debrisoquine at 500 uM after 180 mins by NMR analysis; settings: 3 h; procedure, shortened: as §1
[8] = Drug metabolism in marmoset liver microsomes treated with [14C]debrisoquine at 500 uM after 120 mins by LC/MS/MS analysis; settings: 2 h
Procedure, shortened: (§2)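 Pooled male marmoset liver microsomes (5 mg/ml, batch 1) incubated with [14C]debrisoquine 500 µM, NADPH 6 mM, Tris-HCl 50 mM pH 7.69, 37°C, 120 min. Protein precipitated, supernatant injected on C18 reversed-phase HPLC with 10 mM TFA/acetonitrile linear gradient over 40 min. Detection by UV at 211 nm, radioactivity flow detector, and ESI+ LC-MS/MS with product ion spectra.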

[9] = Drug metabolism in marmoset liver microsomes treated with [14C]debrisoquine at 500 uM after 120 mins by radio-HPLC chromatography; settings: 2 h; procedure, shortened: as §2
[10] = Drug metabolism in marmoset liver microsomes assessed as metabolite MF-1 formation at 500 uM after 120 mins by radio-HPLC chromatography; settings: 2 h; procedure, shortened: as §2
[11] = Drug metabolism in marmoset liver microsomes assessed as 4-hydroxydebrisoquine formation at 500 uM after 120 mins by LC/MS/MS analysis; settings: 2 h; procedure, shortened: as §2
[12] = Drug metabolism in marmoset liver microsomes assessed as metabolite MF-1 formation at 500 uM after 120 mins by LC/MS/MS analysis; settings: 2 h; procedure, shortened: as §2
[13] = Drug metabolism in marmoset liver microsomes assessed as 4-hydroxydebrisoquine formation at 500 uM after 120 mins by radio-HPLC chromatography; settings: 2 h; procedure, shortened: as §2
[14] = Drug metabolism in marmoset liver microsomes assessed as metabolite MF-3 formation at 500 uM after 120 mins by LC/MS/MS analysis; settings: 2 h; procedure, shortened: as §2
[15] = Drug metabolism in marmoset liver microsomes assessed as metabolite MF-3 formation at 500 uM after 120 mins by radio-HPLC chromatography; settings: 2 h; procedure, shortened: as §2

SMILES: N=C(N)N1CCc2ccccc2C1.O=S(=O)(O)O
- Drug metabolism [1]: metabolite_detected
- Drug metabolism [2]: metabolite_detected
- Drug metabolism [3]: metabolite_detected
- Drug metabolism [4]: metabolite_detected
- Drug metabolism [5]: metabolite_detected
- Drug metabolism [6]: metabolite_detected

SMILES: N=C(N)N1Cc2ccccc2C(O)C1 (stereo not given)
- Drug metabolism [7]: metabolite_detected
- Drug metabolism [8]: metabolite_detected
- Drug metabolism [9]: metabolite_detected

SMILES: N=C(N)N1CCc2cccc(O)c2C1
- Drug metabolism [7]: metabolite_detected

SMILES: N=[14C](N)N1CCc2ccccc2C1
- Drug metabolism [10]: metabolite_detected
- Drug metabolism [11]: metabolite_detected
- Drug metabolism [12]: metabolite_detected
- Drug metabolism [13]: metabolite_detected
- Drug metabolism [14]: metabolite_detected
- Drug metabolism [15]: metabolite_detected

Results, then the molecule that gave them:

- Drug metabolism [7]: metabolite_detected
SMILES: N=C(N)N1CCc2cc(O)c(O)cc2C1

- Drug metabolism [7]: metabolite_detected
SMILES: N=C(N)N1CCc2c(O)cccc2C1

- Drug metabolism [7]: metabolite_detected
SMILES: N=C(N)N1CCc2cc(O)ccc2C1

- Drug metabolism [7]: metabolite_detected
SMILES: N=C(N)N1CCc2ccc(O)cc2C1
